From PubChem
Hsp90 inh: displaces geldanamycin probe from tumor Hsp90; P07900; NCI-N417 lysate Hsp90, Cy3B-geldanamycin FP displacement; inhibition, % at 30 µM; 64,000 tested, 0.35% active;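 active = inhibition above 50%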;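 note: 0% = tracer plus lysate wells and 100% = tracer alone without lysate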
Ecoli WT expand: blocks growth of wild type E. coli BW25113; OD600 absorbance; 98,000 tested, 0.15% active; AID 710; growth inhibition, % at 100 µM;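 active = growth inhibition above about 50% at one test dose, limit read from the data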;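 note: growth measured after 20 h incubation at 37 °C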
M1 antag: blocks the rat M1 muscarinic receptor response to acetylcholine. P08482. CHO-M1 cells, Fluo-4 calcium, ACh EC80 antagonist mode; hits give low values. B-score at 10 µM. 64,000 tested, 3.4% active. AID 628;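 active = calcium fluorescence response, raw or row-and-column corrected B-score, differing from the plate sample mean either way at a set confidence level, mostly lower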
Target sequence (P08482 whole entry, looked up): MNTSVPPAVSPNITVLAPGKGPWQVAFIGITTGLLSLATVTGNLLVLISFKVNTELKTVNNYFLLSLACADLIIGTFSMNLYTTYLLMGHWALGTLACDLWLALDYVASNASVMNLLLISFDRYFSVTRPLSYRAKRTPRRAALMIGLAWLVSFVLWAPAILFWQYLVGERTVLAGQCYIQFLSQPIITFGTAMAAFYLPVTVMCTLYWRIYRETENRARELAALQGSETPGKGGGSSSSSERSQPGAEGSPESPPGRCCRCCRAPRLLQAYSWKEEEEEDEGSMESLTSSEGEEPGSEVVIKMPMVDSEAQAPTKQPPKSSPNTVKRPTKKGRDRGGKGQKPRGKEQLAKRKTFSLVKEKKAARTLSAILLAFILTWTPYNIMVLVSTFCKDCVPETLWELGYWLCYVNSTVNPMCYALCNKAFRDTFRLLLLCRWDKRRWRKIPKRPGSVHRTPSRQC
BAP1 inh: inhibitors of human BAP1 deubiquitinase; recombinant BAP1, Ub-AMC hydrolysis fluorescence kinetic; hits give low values; calls only at 20 µM; 72,000 tested, 0.48% active; AID 436;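 active = activity remaining at or below 50% of control, provided the compound also passes the data quality filters; inactive = the rest, including low values that fail the filters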;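 note: 100% = DMSO wells rate and 0% = substrate alone blank rate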
M1 agonist: agonists of M1 muscarinic receptor | 64,000 tested, 3% active | CHO-M1 cells, Fluo-4 calcium fluorescence, agonist mode; hits give high values | B-score at 10 µM;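 active = fluorescence rise, raw or as B-score row- and column-corrected plate score, outside the 99.7% band of its plate's samples, either direction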
tolC growth inh: growth inhibitors of E. coli BW25113 tolC mutant; OD615; growth inhibition, % at 10 µM (by protocol); 65,000 tested, 2.2% active;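 active = growth inhibition at or above a cutoff equal to the mean over every tested compound plus 3 SD, cut at about 60% in these data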;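 note: growth measured after 20 h incubation at 37 °C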
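Test system: tolC-deleted E. coli BW25113; medium: LB with kanamycin 50 µg/mL; compound: single-point testing at 10 µM; incubation: 20 h compound exposure of bacteria at 37 °C; signal: OD at 615 nm; evaluation: growth inhibition in percent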
BAP1 inh confirm: confirmation of human BAP1 enzyme inhibitors; purified BAP1, Ub-ethyl ester hydrolysis, HPLC; hits give low values; % of control activity, % at 20 µM; 310 tested, 8% active; shares compounds with BAP1 inh; AID 753;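 active = percent of control activity at or below 60%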
An asterisk follows results filed as active; i = inactive; ? = inconclusive; nt = no result shown; + = active, no number. Shown are actives, neighbours in structure and some others; about 5.1% of the full set was active somewhere.

SMILES	Hsp90 inh	Ecoli WT expand	M1 antag	BAP1 inh	M1 agonist	tolC growth inh	BAP1 inh confirm
CC(C)OC(=O)c1c(NC(=O)CCn2nnc3ccccc32)sc2c1CCCC2	-3	-2	nt	+	nt	33	89
CCCSC1=N/C(=C\C=C\c2ccco2)C(=O)S1	-11	4	0.11	+	-1.1	16	86
Cc1cc(C)c2c(n1)nn1c(NCCCN3CCOCC3)cc(C)nc21	0	nt	0.072	nt	0.61	-25	nt
CCOC(=O)c1c(C)oc2c1c1c(c3ccccc32)OCN(Cc2ccccn2)C1	nt	-6	nt	nt	nt	nt	nt
CC1CCCN(S(=O)(=O)c2ccc(NC(=O)Cn3nnc(-c4ccccc4F)n3)cc2)C1 (stereo not given)	2	-11	-0.025	+	-1.7	64*	26*
O=C(CSc1ncnc2nc[nH]c12)NCCc1ccccc1	-2	4	0.079	i	-0.52	-13	nt
CCc1cc(C(=O)Cc2cnn(-c3ccccc3)c2)c(O)cc1O	-1	4	-0.77	+	-0.034	15	129
CCc1nc(C)cc2cc(OC)c(OC)cc12	nt	nt	nt	i	nt	nt	nt
COC(=O)CCC(=O)c1oc2ccc(Br)cc2c1N	-2	4	-0.53	i	-0.1	17	nt
CCOC(=O)N1CCN(C(=O)C2CCN(S(=O)(=O)c3ccc(Cl)cc3)CC2)CC1	nt	5	nt	nt	nt	nt	nt
CC1=C(C(=O)Nc2ccccc2)C(c2ccc(C)o2)n2c(s/c(=C\c3ccco3)c2=O)=N1 (stereo not given)	-7	-13	-0.076	+	1.6	44	111
Cc1ccc2c(c1)c1c3n2CCN(C(=O)CN2CCN(C)CC2)C3CCC1 (stereo not given)	9	7	-2.6	i	0.43	2	nt
CCOc1ccccc1C(=O)Nn1c(C2CCC2)nc2ccccc2c1=O	-2	7	-0.39	i	1.7	15	nt
CCn1c2ccccc2c2cc(NC(=O)CSc3nnc(C4CC4)n3Cc3ccco3)ccc21	0	2	-0.23	+	0.2	41	100
O=c1[nH]c(SCc2ccc(F)cc2)nc2c1cnn2-c1ccc(F)cc1	-1	nt	0.65	+	0.97	0	57*
COc1ccc(OC)c(C2CC(=O)N3CN(c4cccc(Cl)c4C)CSC3=C2C#N)c1 (stereo not given)	-3	nt	-0.75	+	-0.94	11	104
CC(=O)Nc1nc2c(s1)C(=O)CC(C)(C)C2	nt	nt	nt	i	nt	nt	nt
Cc1ccc(-c2nnn(CC(=O)Nc3ccc(S(=O)(=O)N4CCC(C)CC4)cc3)n2)cc1	-1	1	0.2	+	-1.3	13	73
COc1ccc(OCC(O)Cn2c(N3CCOCC3)nc3c2c(=O)n(C)c(=O)n3C)cc1 (stereo not given)	nt	nt	nt	i	nt	nt	nt
CN(CC(=O)N1CCN(c2ccc(F)cc2)CC1)S(=O)(=O)c1ccc(F)cc1	-2	-1	-0.26	+	-1.1	8	137
Cc1ccc(-n2nc3c(c2NC(=O)c2ccccc2Br)CSC3)c(C)c1	nt	nt	nt	i	nt	nt	nt
CCOC(=O)C1=C(C)NC(C)=C(C(=O)OCC)C1c1ccccc1	nt	nt	nt	i	nt	nt	nt
CCOc1cc(C(=O)O)cc(Cl)c1OCC#N	-3	nt	-0.63	+	0.44	-12	104
CC1CCC/C(=C\Nc2ccc(O)cc2)C1=O (stereo not given)	-3	-4	0.27	+	-1.1	-9	91
N#Cc1c(/N=C/c2ccco2)oc(-c2ccccc2)c1-c1ccccc1	-5	-4	-0.052	+	1.2	77*	?
SMILES	Hsp90 inh	Ecoli WT expand	M1 antag	BAP1 inh	M1 agonist	tolC growth inh	BAP1 inh confirm
COc1cc(C(=O)Nc2cccnc2)ccc1OCc1ccc(Cl)cc1	nt	nt	nt	i	nt	nt	nt
COc1ccc2cc(C(c3nnnn3Cc3ccccc3)N3CCCCCC3)c(=O)[nH]c2c1 (stereo not given)	-7	nt	0.098	+	-0.19	12	50*
Cc1ccc2cc3c(NC(=O)c4ccco4)nn(CC(C)C)c3nc2c1	-3	6	-0.6	+	-0.28	-9	109
COc1cccc(CN(Cc2ccco2)C(c2ccc(F)cc2)c2nnnn2C(C)(C)C)c1 (stereo not given)	-5	-1	0.018	+	4.1	7	71
Cc1cccc2cc(C(c3nnnn3C(C)(C)C)N3CCN(C(=O)c4ccco4)CC3)c(=O)[nH]c12 (stereo not given)	0	3	0.51	+	-0.15	-12	42*
CC(C)(C)c1ccc(-c2nc3cc(NC(=O)c4ccc(Br)o4)ccc3o2)cc1	nt	nt	nt	i	nt	nt	nt
